Here are results for eight compounds from ChEMBL document CHEMBL1250432, “Pteridine-sulfonamide conjugates as dual inhibitors of carbonic anhydrases and dihydrofolate reductase with potential antitumor activity” (Bioorg Med Chem, 2010).

One may read the Ki as a measure of affinity in units of concentration, obtained from inhibition or displacement. Broadly, the IC50 is the midpoint of a concentration-inhibition curve.

Calls of active or inactive are those of the source. The rule behind the calls is not given here. A value given as a limit tells only on which side of the number the result lay.

The target of one assay is Carbonic anhydrase 9 (Homo sapiens, UniProt Q16790). Nature of the assay: Inhibition of human recombinant carbonic anhydrase 9 after 15 mins by stopped flow CO2 hydration assay.
The target in a further assay is Dihydrofolate reductase (Lactobacillus casei, UniProt P00381). In words: Inhibition of Lactobacillus casei DHFR by spectrophotometric analysis. Also on record: species or system Lacticaseibacillus casei.
The subject of a further assay is PC-3. In words: Antiproliferative activity against human PC3 cells after 72 hrs by MTT assay. The format is functional, cell-based. The conditions noted are these: PC-3, 72 h. The method in brief:
(§1)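 A549 (ATCC) and PC3 cells kept in RPMI-1640 with 10% heat-inactivated FBS, 2 mM glutamine and 1 mM sodium pyruvate at 37 °C in humidified 5% CO2. Seeded at about 5000 cells/well and exposed continuously for 72 h to a range of inhibitor concentrations, with MTX as control. Viability read by MTT assay; IC50 reported.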
For orientation: Tetrazolium dyes change colour on reduction, which living cells bring about.

Assay [1] concerns the target Dihydrofolate reductase (Lactobacillus casei) (UniProt P00381). Nature of the assay: Inhibition of Lactobacillus casei DHFR at 0.5 mM by spectrophotometric analysis. The conditions noted are these: Lacticaseibacillus casei. The method in brief: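 L. casei DHFR activity followed spectrophotometrically as the fall in absorbance at 340 nm from NADPH oxidation, with and without inhibitor, at 30 °C. Inhibitor tested at 0.5 mM, the highest concentration used.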

For another assay, the system named is A549. In words: Antiproliferative activity against human A549 cells after 72 hrs by MTT assay. The format is functional, cell-based. The conditions noted are these: A549, 72 h. Summed up:
as §1

Chain of Dihydrofolate reductase (P00381 whole entry): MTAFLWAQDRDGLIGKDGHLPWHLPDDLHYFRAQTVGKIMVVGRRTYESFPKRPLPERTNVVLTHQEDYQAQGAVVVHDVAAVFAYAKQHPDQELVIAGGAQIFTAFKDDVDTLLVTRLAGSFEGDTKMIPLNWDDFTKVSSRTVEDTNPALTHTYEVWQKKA
Chain of Dihydrofolate reductase (Lactobacillus casei) (P00381 whole entry): as above

Consider `Nc1nc(N)c2nc(CNc3ccc(C(=O)NCCc4ccc(S(=O)(=O)O)cc4)cc3)cnc2n1`, for which the inhibition constant (Ki) at Carbonic anhydrase 9 was above 1 µM. The figures for the IC50 against Dihydrofolate reductase and in the assay with PC-3 were 1.3 µM and 500 µM, respectively.
Taken in the same sequence, the figures for `CN(Cc1cnc2nc(N)nc(N)c2n1)c1ccc(C(=O)NCCc2ccc(S(N)(=O)=O)cc2)cc1` were 0.0037 µM, 1.8 µM and 500 µM.
Consider `Nc1nc(N)c2nc(CNCCc3ccc(S(N)(=O)=O)cc3)cnc2n1`, for which, in assay [1], the inhibition entry was “inactive”. This compound also gave an IC50 in the assay on PC-3 of 300 µM.
For the compound `Nc1nc(N)c2nc(CNCCc3ccc(S(=O)(=O)O)cc3)cnc2n1`, the inhibition result in assay [1] is “inactive”. For the same compound, at Carbonic anhydrase 9, the Ki is above 1 µM. The compound also gave a half-maximal inhibitory concentration (IC50) with PC-3 of 460 µM.
On to `Nc1nc(N)c2nc(CNc3ccc(S(=O)(=O)O)cc3)cnc2n1`, for which, on Carbonic anhydrase 9, the Ki is above 1 µM. Besides, the IC50 on Dihydrofolate reductase stood at 2 µM; in the assay on PC-3 it was 500 µM.
Taken in the same sequence, the figures for `Nc1nc(N)c2nc(CNc3ccc(S(N)(=O)=O)cc3)cnc2n1` were 0.0021 µM, 2.5 µM and 550 µM.
As to `Nc1nc(N)c2nc(CNc3ccc(C(=O)NCCc4ccc(S(N)(=O)=O)cc4)cc3)cnc2n1`, the Ki on Carbonic anhydrase 9 amounted to 0.0025 µM. Moreover, the results for the IC50 against Dihydrofolate reductase, in the assay with PC-3 and in the assay with A549 were 20 µM, 400 µM and 2000 µM, respectively.
With `CN(Cc1cnc2nc(N)nc(N)c2n1)c1ccc(C(=O)N[C@@H](CCC(=O)O)C(=O)O)cc1` [METHOTREXATE], the IC50 in the assay on PC-3 was determined as 0.001 µM; in the assay with A549 it was 0.005 µM.
